# ChEMBL document CHEMBL4689842, “EUbOPEN Chemogenomics Library wave 1” (2021)
# What was measured:
# Assay type in all cases: toxicity, cell-based
# U2OS [1] = assay: Multiplex assay against U2OS; details: human
# Outline: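 Per cents of healthy-nucleus cells form the tubulin, mitochondrial-mass and membrane-permeability phenotype values. Live cells were stained at seeding with Hoechst33342, BioTracker Green Microtubule Cytoskeleton Dye, MitoTracker Red and Annexin V Alexa Fluor 680. After compound addition they were imaged on a CQ1 microscope at 37°C and 5% CO2, and CellPathfinder machine-learning gating split them into Hoechst high-intensity objects or normal cells, normal cells into healthy, pyknosed or fragmented nuclei, and pyknosed cells into mitotic or apoptotic.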
# HEK-293T = assay: Incucyte cell viability with HEK293T; details: human, 10 µM, compound concentration 10 uM; also: filed as whole numbers so only -1 and 0 and 1 occur
# Fibroblast = assay: Incucyte cell viability with human fibroblast; details: 10 µM, compound concentration 10 uM; also: filed as whole numbers so only -1 and 0 and 1 occur
# U2OS [2] = assay: Incucyte cell viability with U2OS; details: human, 10 µM, compound concentration 10 uM; also: filed as whole numbers so only -1 and 0 and 1 occur
# [3] = 12 h, 1 µM, compound concentration 1 uM, replicate 1
# [4] = 12 h, 1 µM, compound concentration 1 uM, replicate 2
# [5] = 12 h, 10 µM, compound concentration 10 uM, replicate 1
# [6] = 12 h, 10 µM, compound concentration 10 uM, replicate 2
# [7] = 24 h, 1 µM, compound concentration 1 uM, replicate 1
# [8] = 24 h, 1 µM, compound concentration 1 uM, replicate 2
# [9] = 24 h, 10 µM, compound concentration 10 uM, replicate 1
# [10] = 24 h, 10 µM, compound concentration 10 uM, replicate 2
# [11] = 48 h, 1 µM, compound concentration 1 uM, replicate 1
# [12] = 48 h, 1 µM, compound concentration 1 uM, replicate 2
# [13] = 48 h, 10 µM, compound concentration 10 uM, replicate 1
# [14] = 48 h, 10 µM, compound concentration 10 uM, replicate 2
# [15] = 0 h, replicate number 1, timepoint 0 hours
# [16] = 6 h, replicate number 1, timepoint 6 hours
# [17] = 6 h, replicate number 2, timepoint 6 hours
# [18] = 12 h, replicate number 1, timepoint 12 hours
# [19] = 18 h, replicate number 1, timepoint 18 hours
# [20] = 24 h, replicate number 1, timepoint 24 hours
structure (smiles),measurement,setting,value
Nc1nc2c(c(N3CCNCC3)n1)CCC1=C2[C@@H]2CCCC[C@@H]2O1,Population Apoptotic (%),U2OS [1]; [3],34%
same,Population Fragmented Nuclei (%),U2OS [1]; [3],14%
same,Population Healthy Nuclei (%),U2OS [1]; [3],66%
same,Population Hoechst High Intensity Objects (%),U2OS [1]; [3],7%
same,Population Membrane Permeable-Phenotype (%),U2OS [1]; [3],4%
same,Population Mitochondria Different-Phenotype (%),U2OS [1]; [3],9%
same,Population Mitotic Cells (%),U2OS [1]; [3],65%
same,Population Normal (%),U2OS [1]; [3],92%
same,Population Tubulin-Different-Phenotype (%),U2OS [1]; [3],7%
same,Total Cell Count,U2OS [1]; [3],167
same,Population Apoptotic (%),U2OS [1]; [4],0%
same,Population Fragmented Nuclei (%),U2OS [1]; [4],20%
same,Population Healthy Nuclei (%),U2OS [1]; [4],61%
same,Population Hoechst High Intensity Objects (%),U2OS [1]; [4],15%
same,Population Membrane Permeable-Phenotype (%),U2OS [1]; [4],8%
same,Population Mitochondria Different-Phenotype (%),U2OS [1]; [4],27%
same,Population Mitotic Cells (%),U2OS [1]; [4],100%
same,Population Normal (%),U2OS [1]; [4],84%
same,Population Pyknosed Nuclei (%),U2OS [1]; [4],18%
same,Population Tubulin-Different-Phenotype (%),U2OS [1]; [4],21%
same,Total Cell Count,U2OS [1]; [4],71
same,Population Apoptotic (%),U2OS [1]; [5],26%
same,Population Fragmented Nuclei (%),U2OS [1]; [5],13%
same,Population Healthy Nuclei (%),U2OS [1]; [5],62%
same,Population Hoechst High Intensity Objects (%),U2OS [1]; [5],9%
same,Population Membrane Permeable-Phenotype (%),U2OS [1]; [5],11%
same,Population Mitochondria Different-Phenotype (%),U2OS [1]; [5],88%
same,Population Mitotic Cells (%),U2OS [1]; [5],73%
same,Population Normal (%),U2OS [1]; [5],90%
same,Population Pyknosed Nuclei (%),U2OS [1]; [5],24%
same,Population Tubulin-Different-Phenotype (%),U2OS [1]; [5],93%
same,Total Cell Count,U2OS [1]; [5],135
same,Population Apoptotic (%),U2OS [1]; [6],27%
same,Population Fragmented Nuclei (%),U2OS [1]; [6],9%
same,Population Healthy Nuclei (%),U2OS [1]; [6],68%
same,Population Hoechst High Intensity Objects (%),U2OS [1]; [6],3%
same,Population Membrane Permeable-Phenotype (%),U2OS [1]; [6],25%
same,Population Mitochondria Different-Phenotype (%),U2OS [1]; [6],87%
same,Population Mitotic Cells (%),U2OS [1]; [6],72%
same,Population Normal (%),U2OS [1]; [6],96%
same,Population Pyknosed Nuclei (%),U2OS [1]; [6],21%
same,Population Tubulin-Different-Phenotype (%),U2OS [1]; [6],92%
same,Total Cell Count,U2OS [1]; [6],106
same,Population Apoptotic (%),U2OS [1]; [7],39%
same,Population Fragmented Nuclei (%),U2OS [1]; [7],15%
same,Population Healthy Nuclei (%),U2OS [1]; [7],65%
same,Population Hoechst High Intensity Objects (%),U2OS [1]; [7],4%
same,Population Membrane Permeable-Phenotype (%),U2OS [1]; [7],7%
same,Population Mitochondria Different-Phenotype (%),U2OS [1]; [7],4%
same,Population Mitotic Cells (%),U2OS [1]; [7],60%
same,Population Normal (%),U2OS [1]; [7],95%
same,Population Pyknosed Nuclei (%),U2OS [1]; [7],19%
same,Population Tubulin-Different-Phenotype (%),U2OS [1]; [7],3%
same,Total Cell Count,U2OS [1]; [7],203
same,Population Apoptotic (%),U2OS [1]; [8],20%
same,Population Fragmented Nuclei (%),U2OS [1]; [8],22%
same,Population Healthy Nuclei (%),U2OS [1]; [8],57%
same,Population Hoechst High Intensity Objects (%),U2OS [1]; [8],8%
same,Population Membrane Permeable-Phenotype (%),U2OS [1]; [8],6%
same,Population Mitochondria Different-Phenotype (%),U2OS [1]; [8],20%
same,Population Mitotic Cells (%),U2OS [1]; [8],80%
same,Population Normal (%),U2OS [1]; [8],91%
same,Population Pyknosed Nuclei (%),U2OS [1]; [8],20%
same,Population Tubulin-Different-Phenotype (%),U2OS [1]; [8],16%
same,Total Cell Count,U2OS [1]; [8],82
same,Population Apoptotic (%),U2OS [1]; [9],40%
same,Population Fragmented Nuclei (%),U2OS [1]; [9],11%
same,Population Healthy Nuclei (%),U2OS [1]; [9],45%
same,Population Hoechst High Intensity Objects (%),U2OS [1]; [9],14%
same,Population Membrane Permeable-Phenotype (%),U2OS [1]; [9],16%
same,Population Mitochondria Different-Phenotype (%),U2OS [1]; [9],85%
same,Population Mitotic Cells (%),U2OS [1]; [9],59%
same,Population Normal (%),U2OS [1]; [9],85%
same,Population Pyknosed Nuclei (%),U2OS [1]; [9],43%
same,Population Tubulin-Different-Phenotype (%),U2OS [1]; [9],75%
same,Total Cell Count,U2OS [1]; [9],140
same,Population Apoptotic (%),U2OS [1]; [10],33%
same,Population Fragmented Nuclei (%),U2OS [1]; [10],8%
same,Population Healthy Nuclei (%),U2OS [1]; [10],46%
same,Population Hoechst High Intensity Objects (%),U2OS [1]; [10],2%
same,Population Membrane Permeable-Phenotype (%),U2OS [1]; [10],22%
same,Population Mitochondria Different-Phenotype (%),U2OS [1]; [10],79%
same,Population Mitotic Cells (%),U2OS [1]; [10],66%
same,Population Normal (%),U2OS [1]; [10],97%
same,Population Pyknosed Nuclei (%),U2OS [1]; [10],45%
same,Population Tubulin-Different-Phenotype (%),U2OS [1]; [10],69%
same,Total Cell Count,U2OS [1]; [10],109
same,Population Apoptotic (%),U2OS [1]; [11],31%
same,Population Fragmented Nuclei (%),U2OS [1]; [11],8%
same,Population Healthy Nuclei (%),U2OS [1]; [11],78%
same,Population Hoechst High Intensity Objects (%),U2OS [1]; [11],5%
same,Population Membrane Permeable-Phenotype (%),U2OS [1]; [11],3%
same,Population Mitochondria Different-Phenotype (%),U2OS [1]; [11],5%
same,Population Mitotic Cells (%),U2OS [1]; [11],68%
same,Population Normal (%),U2OS [1]; [11],94%
same,Population Pyknosed Nuclei (%),U2OS [1]; [11],13%
same,Population Tubulin-Different-Phenotype (%),U2OS [1]; [11],5%
same,Total Cell Count,U2OS [1]; [11],299
same,Population Apoptotic (%),U2OS [1]; [12],40%
same,Population Fragmented Nuclei (%),U2OS [1]; [12],19%
same,Population Healthy Nuclei (%),U2OS [1]; [12],65%
same,Population Hoechst High Intensity Objects (%),U2OS [1]; [12],9%
same,Population Membrane Permeable-Phenotype (%),U2OS [1]; [12],4%
same,Population Mitochondria Different-Phenotype (%),U2OS [1]; [12],17%
same,Population Mitotic Cells (%),U2OS [1]; [12],60%
same,Population Normal (%),U2OS [1]; [12],90%
same,Population Pyknosed Nuclei (%),U2OS [1]; [12],14%
same,Population Tubulin-Different-Phenotype (%),U2OS [1]; [12],13%
same,Total Cell Count,U2OS [1]; [12],113
same,Population Apoptotic (%),U2OS [1]; [13],62%
same,Population Fragmented Nuclei (%),U2OS [1]; [13],19%
same,Population Healthy Nuclei (%),U2OS [1]; [13],32%
same,Population Hoechst High Intensity Objects (%),U2OS [1]; [13],18%
same,Population Membrane Permeable-Phenotype (%),U2OS [1]; [13],8%
same,Population Mitochondria Different-Phenotype (%),U2OS [1]; [13],76%
same,Population Mitotic Cells (%),U2OS [1]; [13],37%
same,Population Normal (%),U2OS [1]; [13],81%
same,Population Pyknosed Nuclei (%),U2OS [1]; [13],48%
same,Population Tubulin-Different-Phenotype (%),U2OS [1]; [13],63%
same,Total Cell Count,U2OS [1]; [13],175
same,Population Apoptotic (%),U2OS [1]; [14],48%
same,Population Fragmented Nuclei (%),U2OS [1]; [14],9%
same,Population Healthy Nuclei (%),U2OS [1]; [14],40%
same,Population Hoechst High Intensity Objects (%),U2OS [1]; [14],12%
same,Population Membrane Permeable-Phenotype (%),U2OS [1]; [14],21%
same,Population Mitochondria Different-Phenotype (%),U2OS [1]; [14],78%
same,Population Mitotic Cells (%),U2OS [1]; [14],51%
same,Population Normal (%),U2OS [1]; [14],87%
same,Population Pyknosed Nuclei (%),U2OS [1]; [14],50%
same,Population Tubulin-Different-Phenotype (%),U2OS [1]; [14],53%
same,Total Cell Count,U2OS [1]; [14],133
same,Growth Rate,HEK-293T; [15],0
same,Growth Rate,HEK-293T; [16],1
same,Growth Rate,HEK-293T; [17],0
same,Growth Rate,HEK-293T; [18],1
same,Growth Rate,"HEK-293T; 12 h, replicate number 2, timepoint 12 hours",0
same,Growth Rate,HEK-293T; [19],0
same,Growth Rate,HEK-293T; [20],0
same,Growth Rate,Fibroblast; [15],0
same,Growth Rate,Fibroblast; [16],1
same,Growth Rate,Fibroblast; [17],0
same,Growth Rate,Fibroblast; [18],0
same,Growth Rate,Fibroblast; [19],0
same,Growth Rate,Fibroblast; [20],0
same,Growth Rate,"U2OS [2]; 0 h, replicate number 2, timepoint 0 hours",0
same,Growth Rate,U2OS [2]; [17],1
same,Growth Rate,U2OS [2]; [18],1
same,Growth Rate,U2OS [2]; [19],1
same,Growth Rate,U2OS [2]; [20],1
